As a reminder, the IC50 is the concentration needed to halve the response being measured. A higher IC50 goes with weaker potency in that assay. For orientation: MIC means the lowest concentration found to suppress growth.

≈ marks a conversion by molar mass, not a printed value.

For assay [1], the system named is Streptococcus pyogenes. The experiment in a line: Antibacterial activity measured as mouse protection against Streptococcus pyogenes C 203 after subcutaneous administration. Format: functional. The conditions noted are these: for ED50: Streptococcus pyogenes, C 203, sc, read-out: PD50.
The next assay concerns the target DNA gyrase (Escherichia coli, UniProt P0AES4+P0AES6). The experiment in a line: Inhibition against DNA gyrase. It is filed as protein-complex assay.
The next assay has as its system Providencia rettgeri. The experiment in a line: Minimum inhibitory concentration was evaluated in vitro against Providencia rettgeri M1771. It is filed as functional. The method in brief:
(§1)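 Standard microtitration broth assay against a panel of 10 Gram-positive and Gram-negative organisms. MIC read in µg/mL and averaged over multiple experiments.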

The test system of a further assay is Streptococcus pneumoniae. The experiment in a line: Minimum inhibitory concentration was evaluated in vitro against Streptococcus pneumoniae SV-1. Format: functional. The method in brief: as §1
Assay [2] concerns Escherichia coli. The experiment in a line: Antibacterial activity in vitro against Escherichia coli Vogel. It is filed as functional. Summed up:
as §1

Another assay has as its system Pseudomonas aeruginosa. The experiment in a line: Minimum inhibitory concentration was evaluated in vitro against Pseudomonas aeruginosa UI-18. It is filed as functional. The method in brief: as §1
Assay [3] concerns Escherichia coli. The experiment in a line: Antibacterial activity against Escherichia coli Vogel after oral administration in mouse. It is filed as functional. The conditions noted are these: Escherichia coli, po; read-out: PD50.
Assay [4] concerns Staphylococcus aureus. The experiment in a line: Minimum inhibitory concentration was evaluated in vitro against Staphylococcus aureus H 228. It is filed as functional. The method in brief:
as §1

Another assay deals with Enterobacter cloacae. The experiment in a line: Minimum inhibitory concentration in vitro against Enterobacter cloacae MA 2646. Format: functional.
For the next assay, the system named is Klebsiella pneumoniae. The experiment in a line: Minimum inhibitory concentration was evaluated in vitro against Klebsiella pneumoniae MGH2. It is filed as functional. Summed up:
as §1

Another assay has as its system Enterococcus faecalis. The experiment in a line: Minimum inhibitory concentration was evaluated in vitro against Enterococcus faecalis MGH-2. Format: functional. The method in brief: as §1
For assay [5], the system named is Staphylococcus aureus. The experiment in a line: Minimum inhibitory concentration was evaluated in vitro against Staphylococcus aureus UC 76. Format: functional. The conditions noted are these: Staphylococcus aureus; read-out: MIC. Summed up: as §1
The subject of assay [6] is Escherichia coli. The experiment in a line: Antibacterial activity against Escherichia coli Vogel after subcutaneous administration in mouse. It is filed as functional. The conditions noted are these: Escherichia coli, sc; read-out: PD50.
Assay [7] deals with Streptococcus pyogenes. The experiment in a line: Compounds were evaluated in vivo for antibacterial activity for mouse protection against Streptococcus pyogenes C 203 after oral administration. It is filed as functional. The conditions noted are these: for ED50: Streptococcus pyogenes, C 203, po, read-out: PD50.
The subject of assay [8] is Streptococcus pyogenes. The experiment in a line: Minimum inhibitory concentration was evaluated in vitro against Streptococcus pyogenes C 203. It is filed as functional. Summed up:
as §1

Where [9] appears, read: Providencia rettgeri, read-out: MIC.
[10] abbreviates: Streptococcus pneumoniae, read-out: MIC.
The mark [11] stands for this setting: Escherichia coli, read-out: MIC.
Where [12] appears, read: Pseudomonas aeruginosa, read-out: MIC.
Setting [13] is: Staphylococcus aureus, read-out: MIC.
The mark [14] stands for this setting: Enterobacter cloacae, read-out: MIC.
[15] abbreviates: Klebsiella pneumoniae, read-out: MIC.
The mark [16] stands for this setting: Enterococcus faecalis, read-out: MIC.
The mark [17] stands for this setting: Streptococcus pyogenes, read-out: MIC.

For the molecule `CCN[C@H](C)[C@H]1CCN(c2c(F)cc3c(=O)c(C(=O)O)cn(C4CC4)c3c2C(F)(F)F)C1` (racemic), the ED50 in the assay on Streptococcus pyogenes [1] worked out at 0.5 mg/kg; with Escherichia coli [3], 5 mg/kg; with Escherichia coli [6], 3 mg/kg; in the assay on Streptococcus pyogenes [7] it was 0.7 mg/kg. In addition, at DNA gyrase, the IC50 is 1930 nM. The MIC in the assay on Providencia rettgeri (setting [9]) came to 1.6 µg/mL (≈ 3.51 µM); in the assay on Streptococcus pneumoniae (setting [10]), 0.013 µg/mL (≈ 0.0285 µM); with Escherichia coli [2] (setting [11]), 0.8 µg/mL (≈ 1.76 µM); with Pseudomonas aeruginosa (setting [12]) it was 6.3 µg/mL (≈ 13.8 µM); in the assay with Staphylococcus aureus [4] (setting [13]), 0.05 µg/mL (≈ 0.11 µM); in the assay with Enterobacter cloacae (setting [14]), 0.4 µg/mL (≈ 0.878 µM). Further, the MIC is 1.6 µg/mL (≈ 3.51 µM) with Klebsiella pneumoniae (setting [15]), 0.1 µg/mL (≈ 0.22 µM) with Enterococcus faecalis (setting [16]), 0.013 µg/mL (≈ 0.0285 µM) with Staphylococcus aureus [5] and 0.025 µg/mL (≈ 0.0549 µM) with Streptococcus pyogenes [8] (setting [17]).

As for `NCC1CCN(c2nc3c(cc2F)c(=O)c(C(=O)O)cn3C2CC2)C1` (stereo not given), the ED50 in the assay on Streptococcus pyogenes [1] came out at 4 mg/kg; with Escherichia coli [3] it was 17 mg/kg; in the assay on Escherichia coli [6] it was 1 mg/kg; in the assay on Streptococcus pyogenes [7] it was 39 mg/kg. Besides, the IC50 at DNA gyrase is 2170 nM. Further, the MIC is 0.4 µg/mL (≈ 1.15 µM) with Providencia rettgeri (setting [9]); 0.1 µg/mL (≈ 0.289 µM) with Streptococcus pneumoniae (setting [10]); 0.05 µg/mL (≈ 0.144 µM) with Escherichia coli [2] (setting [11]); 0.2 µg/mL (≈ 0.577 µM) in the assay on Pseudomonas aeruginosa (setting [12]); 0.1 µg/mL (≈ 0.289 µM) in the assay on Staphylococcus aureus [4] (setting [13]); 0.1 µg/mL (≈ 0.289 µM) with Enterobacter cloacae (setting [14]). Besides, the MIC in the assay with Klebsiella pneumoniae (setting [15]) turned out to be 0.1 µg/mL (≈ 0.289 µM); in the assay with Enterococcus faecalis (setting [16]) it was 0.025 µg/mL (≈ 0.0722 µM); with Staphylococcus aureus [5] it was 0.003 µg/mL (≈ 0.00866 µM); in the assay on Streptococcus pyogenes [8] (setting [17]), 0.025 µg/mL (≈ 0.0722 µM).

In the case of `CC1(CN)CCN(c2nc3c(cc2F)c(=O)c(C(=O)O)cn3C2CC2)C1` (stereo not given), the ED50 with Streptococcus pyogenes [1] was determined as 2 mg/kg; in the assay with Escherichia coli [3], 10 mg/kg; in the assay on Escherichia coli [6] it was 2 mg/kg; with Streptococcus pyogenes [7], 6 mg/kg. Moreover, half-maximal inhibition against DNA gyrase (IC50) was put at 13900 nM. Also, the MIC came to 0.4 µg/mL (≈ 1.11 µM) with Providencia rettgeri (setting [9]); 0.025 µg/mL (≈ 0.0694 µM) with Streptococcus pneumoniae (setting [10]); 0.2 µg/mL (≈ 0.555 µM) in the assay with Escherichia coli [2] (setting [11]); 0.8 µg/mL (≈ 2.22 µM) in the assay on Pseudomonas aeruginosa (setting [12]); 0.025 µg/mL (≈ 0.0694 µM) in the assay on Staphylococcus aureus [4] (setting [13]); 0.1 µg/mL (≈ 0.277 µM) in the assay with Enterobacter cloacae (setting [14]). For the same molecule, the MIC is 0.1 µg/mL (≈ 0.277 µM) in the assay with Klebsiella pneumoniae (setting [15]), 0.05 µg/mL (≈ 0.139 µM) in the assay with Enterococcus faecalis (setting [16]), 0.006 µg/mL (≈ 0.0166 µM) in the assay with Staphylococcus aureus [5] and 0.05 µg/mL (≈ 0.139 µM) in the assay on Streptococcus pyogenes [8] (setting [17]).

Take `NCC1CCN(c2cc3c(cc2F)c(=O)c(C(=O)O)cn3C2CC2)C1` (stereo not given): the ED50 in the assay on Streptococcus pyogenes [1] is 4 mg/kg; with Escherichia coli [3] it was more than 100 mg/kg; in the assay on Escherichia coli [6], 2 mg/kg; with Streptococcus pyogenes [7], more than 100 mg/kg. The molecule also showed an IC50 against DNA gyrase of 1450 nM. In addition, the MIC stood at 0.2 µg/mL (≈ 0.579 µM) in the assay on Providencia rettgeri (setting [9]); 0.013 µg/mL (≈ 0.0376 µM) with Streptococcus pneumoniae (setting [10]); 0.05 µg/mL (≈ 0.145 µM) in the assay with Escherichia coli [2] (setting [11]); 0.8 µg/mL (≈ 2.32 µM) in the assay on Pseudomonas aeruginosa (setting [12]); 0.05 µg/mL (≈ 0.145 µM) with Staphylococcus aureus [4] (setting [13]); 0.1 µg/mL (≈ 0.29 µM) with Enterobacter cloacae (setting [14]). Also, the MIC is 0.1 µg/mL (≈ 0.29 µM) with Klebsiella pneumoniae (setting [15]), 0.05 µg/mL (≈ 0.145 µM) in the assay on Enterococcus faecalis (setting [16]), 0.006 µg/mL (≈ 0.0174 µM) in the assay on Staphylococcus aureus [5] and 0.013 µg/mL (≈ 0.0376 µM) with Streptococcus pyogenes [8] (setting [17]).

With `C[C@@H](N)[C@H]1CCN(c2cc3c(cc2F)c(=O)c(C(=O)O)cn3C2CC2)C1` (racemic), the PD50 in the assay with Streptococcus pyogenes [1] was determined as 1 mg/kg; in the assay on Streptococcus pyogenes [7], 11 mg/kg. At DNA gyrase, 1390 nM corresponded to half-maximal inhibition (IC50). Further, the MIC in the assay with Providencia rettgeri worked out at 0.2 µg/mL (≈ 0.556 µM); against Streptococcus pneumoniae, 0.013 µg/mL (≈ 0.0362 µM); against Escherichia coli [2], 0.05 µg/mL (≈ 0.139 µM); in the assay with Pseudomonas aeruginosa it was 0.4 µg/mL (≈ 1.11 µM); against Staphylococcus aureus [4], 0.05 µg/mL (≈ 0.139 µM); in the assay with Enterobacter cloacae, 0.05 µg/mL (≈ 0.139 µM). The MIC with Klebsiella pneumoniae is 0.1 µg/mL (≈ 0.278 µM); in the assay with Enterococcus faecalis, 0.025 µg/mL (≈ 0.0696 µM); in the assay on Staphylococcus aureus [5], 0.025 µg/mL (≈ 0.0696 µM); in the assay on Streptococcus pyogenes [8], 0.003 µg/mL (≈ 0.00835 µM). In addition, the ED50 came to 47 mg/kg with Escherichia coli [3] and 1 mg/kg in the assay on Escherichia coli [6].

The values are drawn from ChEMBL document CHEMBL1126988, “Quinolone antibacterials containing the new 7-[3-(1-aminoethyl)-1- pyrrolidinyl] side chain: the effects of the 1-aminoethyl moiety and its stereochemical configurations on potency and in vivo efficacy” (J Med Chem, 1993).
